In ChEMBL document CHEMBL4715820, “Aglycone Ebselen and β-d-Xyloside Primed Glycosaminoglycans Co-contribute to Ebselen β-d-Xyloside-Induced Cytotoxicity” (J Med Chem, 2018):
The source made the active and inactive calls. The rule behind the calls is not given here.

Experiments:
HCT-116 [1] = assay: Cytotoxicity in human HCT-116 cells assessed as reduction in cell viability incubated for 48 hrs by resazurin dye based assay; assay type: functional; settings: for IC50: HCT-116, 48 h
In short: (§1)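 Cells seeded at 2000/well, 24 h later exposed to serial dilutions (0.1% DMSO vehicle) in complete medium for 48 h; resazurin (2 mg/mL stock) then added for 16 h; fluorescence at 544 nm excitation/595 nm emission, proportional to living cells. Triplicate wells, repeated twice; IC50 from concentration-response.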

HCT-116 [2] = assay: Induction of apoptosis in human HCT-116 cells assessed as increase in early apoptosis level at 40 uM incubated for 24 hrs by annexin-V/propidium iodide staining based flow cytometry relative to control; assay type: functional, cell-based
In short: (§2)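 HCT116 cells were seeded at 6 × 10^4 cells/well and treated 24 h later in medium containing 0.1% DMSO, with DMSO alone as the control. Floating and trypsinized adherent cells were pooled and washed in binding buffer. They were stained with Annexin V/PI for 15 min at room temperature and read by flow cytometry. Early apoptotic cells were FITC+/PI−; late apoptotic cells were FITC+/PI+.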

HT-29 = assay: Cytotoxicity in human HT-29 cells assessed as reduction in cell viability incubated for 48 hrs by resazurin dye based assay; assay type: functional; settings: for IC50: HT-29, 48 h; in short: as §1
A549 = assay: Cytotoxicity in human A549 cells assessed as reduction in cell viability incubated for 48 hrs by resazurin dye based assay; assay type: functional; settings: for IC50: A549, 48 h; in short: as §1
HCT-116 [3] = assay: Induction of cell cycle arrest in human HCT-116 cells assessed as increase in G2/M cell population level at 20 uM incubated for 24 hrs by propidium iodide /RNase staining based flow cytometry relative to control; assay type: functional
In short: (§3)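 HCT116 cells (6 × 10^4/well, six-well plates) treated after 24 h for 24 h (12.5 or 15 μM for one conjugate, 20 μM for others; 0.1% DMSO vehicle); floating and trypsinized cells fixed in 70% ethanol at 4 °C overnight, stained with PI/RNase 15 min at room temperature, DNA content by flow cytometry; phase distribution versus control.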

NCI-H1299 = assay: Cytotoxicity in human NCI-H1299 cells assessed as reduction in cell viability incubated for 48 hrs by resazurin dye based assay; assay type: functional; settings: for IC50: NCI-H1299, 48 h; in short: as §1
HCT-116 [4] = assay: Induction of apoptosis in human HCT-116 cells assessed as increase in late apoptosis level at 40 uM incubated for 48 hrs by annexin-V/propidium iodide staining based flow cytometry relative to control
HCT-116 [5] = assay: Induction of apoptosis in human HCT-116 cells assessed as increase in late apoptosis level at 40 uM incubated for 24 hrs by annexin-V/propidium iodide staining based flow cytometry relative to control; assay type: functional, cell-based; in short: as §2
HCT-116 [6] = assay: Induction of cell cycle arrest at S phase in human HCT-116 cells at 40 uM incubated for 24 hrs by propidium iodide /RNase staining based flow cytometry; assay type: functional
In short: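 HCT116 cells (6 × 10^4/well) were seeded, then exposed 24 h later in complete medium, with 0.1% DMSO as the control. After 24 h, medium cells and trypsinized adherent cells were combined. Pellets were fixed in 70% ethanol at 4 °C overnight and stained with PI/RNase buffer for 15 min at room temperature. Phase distribution (G0/G1, S, G2/M) was measured by flow cytometry.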

HCT-116 [7] = assay: Induction of apoptosis in human HCT-116 cells assessed as early apoptosis level at 12.5 uM […] by annexin-V/propidium iodide staining based flow cytometry relative to control; assay type: functional
HCT-116 [8] = assay: Induction of apoptosis in human HCT-116 cells assessed as late apoptosis level at 12.5 uM […] by annexin-V/propidium iodide staining based flow cytometry relative to control; assay type: functional
HCT-116 [9] = assay: Induction of apoptosis in human HCT-116 cells assessed as increase in early apoptosis level at 7.5 uM […] by annexin-V/propidium iodide staining based flow cytometry relative to control; assay type: functional
HCT-116 [10] = assay: Induction of cell cycle arrest in human HCT-116 cells assessed as G2/M cell population level at 15 uM incubated for 24 hrs by propidium iodide /RNase staining based flow cytometry; assay type: functional; in short: as §3
[11] = Induction of GAG priming in CHO pgsA-745 cells assessed as change in UA-GalNAc6S relative intensity level at 10 uM incubated for 24 hrs by LC-MS analysis (reference value: 29.19); assay type: functional; settings: Cricetulus griseus, time 48 hrs, in the assay text read “incubated for 48 hrs” for “incubated for 24 hrs”
In short: (§4)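 Disaccharide LC-MS: CHO pgsA-745 cells treated at 10 μM in 0.1% DMSO, GAGs purified from cells or medium, digested with 1 mU chondroitinase ABC (5 mM NH4Ac pH 7.0, 37 °C, 24 h); treated samples PMP-labelled, DMSO controls D5-PMP-labelled, mixed at equal cellular protein (1 mg), co-injected on C18 capillary LC, negative-ion MS; paired ion intensities compared.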

[12] = (§5) Induction of GAG biosynthesis in CHO pgsA-745 cells assessed as increase in GlcN level at 10 uM incubated for 48 hrs by immunostaining based confocal microscopic analysis relative to control; assay type: functional, Cricetulus griseus
HCT-116 [13] = assay: Induction of cell cycle arrest in human HCT-116 cells assessed as increase in G2/M cell population level at 12.5 uM incubated for 24 hrs by propidium iodide /RNase staining based flow cytometry relative to control; assay type: functional; in short: as §3
CHO [14] = assay: Induction of GAG biosynthesis in CHO pgsA-745 cells assessed as increase in GalN level in culture media at 10 uM incubated for 48 hrs by immunostaining based confocal microscopic analysis relative to control; assay type: functional, cell-based; settings: Cricetulus griseus
CHO [15] = assay: Induction of GAG priming in CHO pgsA-745 cells assessed as increase in FGF7/GAGs/FGFR2B ternary complex formation at 10 uM incubated for 24 hrs by confocal microscopy; assay type: functional, cell-based; settings: Cricetulus griseus
In short: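 Ternary complex assay: CHO pgsA-745 cells on coverslips treated 10 μM with 0.1% DMSO for 24 h at 37 °C, fixed in 4% formaldehyde 15 min, then incubated sequentially with FGFR2B-Fc, FGF7 and Protein A-Alexa Fluor 647; bound receptor imaged by confocal microscopy at 665 nm […].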

HCT-116 [16] = assay: Induction of apoptosis in human HCT-116 cells assessed as increase in late apoptosis level at 7.5 uM […] by annexin-V/propidium iodide staining based flow cytometry relative to control; assay type: functional, cell-based
[17] = Induction of GAG priming in CHO pgsA-745 cells assessed as increase in delta-UA-GalNAc6S level in from the cell culture media at 10 uM incubated for 24 hrs by LC-MS analysis relative to control; assay type: functional; settings: Cricetulus griseus, time 48 hrs, in the assay text read “incubated for 48 hrs” for “incubated for 24 hrs”; in short: as §4
[18] = Induction of GAG priming in CHO pgsA-745 cells assessed as change in UA-GalNAc relative intensity level at 10 uM incubated for 24 hrs by LC-MS analysis (reference value: 44.74); assay type: functional, Cricetulus griseus; in short: as §4
[19] = Induction of GAG priming in CHO pgsA-745 cells assessed as increase in delta-UA-GalNAc4S level in from the cell culture media at 10 uM incubated for 24 hrs by LC-MS analysis relative to control; assay type: functional; settings: Cricetulus griseus, time 48 hrs, in the assay text read “48 hrs” for “24 hrs”; in short: as §4
CHO [20] = assay: Induction of GAG biosynthesis in CHO pgsA-745 cells assessed as increase in GlcN level in culture media at 10 uM incubated for 48 hrs by immunostaining based confocal microscopic analysis relative to control; assay type: functional, cell-based; settings: Cricetulus griseus
HCT-116 [21] = assay: Induction of cell cycle arrest in human HCT-116 cells assessed as G2/M cell population level at 12.5 uM incubated for 24 hrs by propidium iodide /RNase staining based flow cytometry; assay type: functional; in short: as §3
[22] = Induction of GAG priming in CHO pgsA-745 cells assessed as change in UA-GalNAc4S relative intensity level at 10 uM incubated for 24 hrs by LC-MS analysis (reference value: 2.9); assay type: functional; settings: Cricetulus griseus, time 48 hrs, in the assay text read “incubated for 48 hrs” for “incubated for 24 hrs”; in short: as §4
CHO [23] = assay: Induction of GAG priming in CHO pgsA-745 cells assessed as increase in specific CS staining […] at 10 uM incubated for 24 hrs by immunostaining based flow cytometry; assay type: functional, cell-based; settings: Cricetulus griseus
In short: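 CHO pgsA-745 cells treated 10 μM with 0.1% DMSO 24 h at 37 °C, trypsinized, fixed in 4% formaldehyde, digested with 1 mU chondroitinase ABC 20 min at 37 °C, stained overnight at 4 °C with mAb 2B6 then Alexa Fluor 488 anti-mouse secondary; fluorescence intensity read by flow cytometry.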

[24] = Induction of GAG priming in CHO pgsA-745 cells assessed as increase in non-sulfated delta-UA-GalNAc level in from the cell culture media at 10 uM incubated for 48 hrs by LC-MS analysis relative to control; settings: Cricetulus griseus
[25] = (§6) Induction of GAG biosynthesis in CHO pgsA-745 cells assessed as increase in GalN level at 10 uM incubated for 48 hrs by immunostaining based confocal microscopic analysis relative to control; assay type: functional, Cricetulus griseus
[26] = Induction of GAG priming in CHO pgsA-745 cells assessed as change in UA-GalNAc6S relative intensity level at 10 uM incubated for 24 hrs by LC-MS analysis (reference value: 9.52); assay type: functional; settings: Cricetulus griseus, time 48 hrs, in the assay text read “incubated for 48 hrs” for “incubated for 24 hrs”; in short: as §4
[27] = Induction of GAG priming in CHO pgsA-745 cells assessed as change in UA-GalNAc relative intensity level at 10 uM incubated for 24 hrs by LC-MS analysis (reference value: 8.99); assay type: functional, Cricetulus griseus; in short: as §4
CHO [28] = assay: as §5; assay type: functional; settings: Cricetulus griseus
[29] = Induction of GAG priming in CHO pgsA-745 cells assessed as increase in non-sulfated delta-UA-GalNAc level in from the cell culture media at 10 uM incubated for 24 hrs by LC-MS analysis relative to control; assay type: functional; settings: Cricetulus griseus, time 48 hrs, in the assay text read “incubated for 48 hrs” for “incubated for 24 hrs”; in short: as §4
[30] = Induction of GAG priming in CHO pgsA-745 cells assessed as change in UA-GalNAc4S relative intensity level at 10 uM incubated for 24 hrs by LC-MS analysis (reference value: 1.01); assay type: functional; settings: Cricetulus griseus, time 48 hrs, in the assay text read “incubated for 48 hrs” for “incubated for 24 hrs”; in short: as §4
CHO [31] = assay: as §6; assay type: functional; settings: Cricetulus griseus

Row | Structure (SMILES) | IC50 (HCT-116 [1]) | Activity (HCT-116 [2]) | IC50 (HT-29) | IC50 (A549) | Activity (HCT-116 [3]) | IC50 (NCI-H1299) | Activity (HCT-116 [4]) | Activity (CHO [14]) | Activity (CHO [15]) | fold change (FC) [17] | fold change (FC) [19] | Activity (CHO [20]) | other results
1 | CC(=O)OC[C@H]1O[C@@H](O[C@H]2[C@H](OC(C)=O)[C@@H](OC(C)=O)[C@H](n3[se]c4ccccc4c3=O)O[C@@H]2COC(C)=O)[C@H](OC(C)=O)[C@@H](OC(C)=O)[C@H]1OC(C)=O | 24.2 µM | Active | 32.3 µM | 36.5 µM | Active | 34 µM | Active |  |  |  |  |  | 
2 | O=c1c2ccccc2[se]n1-c1ccccc1 [EBSELEN] | 50 µM | Active | 50.4 µM | 16.8 µM |  | 27.7 µM |  |  |  |  |  |  | Activity (HCT-116 [5]): Active; Activity (HCT-116 [6]): Active
3 | CC(=O)OC[C@H]1O[C@@H](n2[se]c3ccccc3c2=O)[C@H](OC(C)=O)[C@@H](OC(C)=O)[C@H]1OC(C)=O | 17.8 µM | Active | 19.3 µM | 25.2 µM | Active | 21.6 µM | Active |  |  |  |  |  | 
4 | CC(=O)OC[C@H]1O[C@@H](n2[se]c3ccccc3c2=O)[C@H](OC(C)=O)[C@@H](OC(C)=O)[C@@H]1OC(C)=O | 18 µM | Active | 11.9 µM | 20.4 µM | Active | 19 µM | Active |  |  |  |  |  | 
5 | CC(=O)O[C@@H]1[C@@H](OC(C)=O)[C@H](OC(C)=O)CO[C@H]1n1[se]c2ccccc2c1=O | 6.4 µM |  | 7.3 µM | 7 µM |  | 7 µM |  | inactive | Active | 3.4 | 34.5 | inactive | Activity (HCT-116 [7]): 10.97%; Activity (HCT-116 [8]): 13.18%; Activity (HCT-116 [1]): Dose-dependent effect; fold change (FC) (HCT-116 [9]): 27.7; Activity (HT-29): Dose-dependent effect; Activity (HCT-116 [10]): 51.9%; fold change (FC) [11]: 100; Activity (A549): Dose-dependent effect; fold change (FC) [12]: 12.2; fold change (FC) (HCT-116 [13]): 1.3; Activity (HCT-116 [16]): Active; Activity (NCI-H1299): Dose-dependent effect; fold change (FC) [18]: 100; Activity (HCT-116 [21]): 45.2%; fold change (FC) [22]: 100; Activity (CHO [23]): Active; fold change (FC) [24]: 2.24; fold change (FC) [25]: 27.6
6 | O[C@@H]1[C@@H](O)[C@H](Oc2ccccc2)OC[C@H]1O |  |  |  |  |  |  |  | Active | inactive | 10.5 | <=99 | Active | fold change (FC) [26]: 100; fold change (FC) [27]: 100; Activity (CHO [28]): Active; fold change (FC) [29]: 11; fold change (FC) [30]: 100; Activity (CHO [31]): Active
